{"source": "paper PMC3216638", "about": "(Regulatory peptides, 2009)", "type_in_all_cases": "cell-based, Homo sapiens", "key": {"hMC4R/TM4 hMC2R [1]": {"test_system": "hMC4R/TM4 hMC2R", "test": "cAMP accumulation", "conditions": "read-out: THIQ (EC50 (nM)); HEK293 cells, 1 h, 37°C, 1 mM IBMX; agonist", "method_in_brief": "(§1)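 HEK293 cells stably expressing FLAG-tagged hMC4R chimeras, with one TM swapped for the homologous hMC2R segment, were selected with G418. Cells were incubated in EBSS with test compound (10−10–10−6 M) and 10−3 M IBMX for 1 h at 37°C. The reaction was stopped with ice-cold ethanol and the supernatant dried under nitrogen at 55°C. Duplicate wells, three separate experiments; sigmoid variable-slope fit.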"}, "hMC4R/TM2 hMC2R [2]": {"test_system": "hMC4R/TM2 hMC2R", "test": "[…]-NDP-MSH displacement on transfected cells", "conditions": "read-out: THIQ Ki; whole HEK293 cells, MEM with 0.2% BSA, 1 h"}, "hMC4R/TM3 hMC2R [3]": {"test_system": "hMC4R/TM3 hMC2R", "test": "[…]-NDP-MSH displacement on transfected cells", "conditions": "read-out: THIQ Ki; whole HEK293 cells, MEM with 0.2% BSA, 1 h"}, "hMC4R/TM6 hMC2R [4]": {"test_system": "hMC4R/TM6 hMC2R", "test": "[…]-NDP-MSH displacement on transfected cells", "conditions": "read-out: THIQ Ki; whole HEK293 cells, MEM with 0.2% BSA, 1 h"}, "hMC4R/TM3 hMC2R [5]": {"test_system": "hMC4R/TM3 hMC2R", "test": "cAMP accumulation", "conditions": "read-out: THIQ (EC50 (nM)); HEK293 cells, 1 h, 37°C, 1 mM IBMX; agonist", "method_in_brief": "as §1"}, "hMC4R/TM5 hMC2R [6]": {"test_system": "hMC4R/TM5 hMC2R", "test": "[…]-NDP-MSH displacement on transfected cells", "conditions": "read-out: THIQ Ki; whole HEK293 cells, MEM with 0.2% BSA, 1 h"}, "hMC4R/TM4 hMC2R [7]": {"test_system": "hMC4R/TM4 hMC2R", "test": "[…]-NDP-MSH displacement on transfected cells", "conditions": "read-out: THIQ Ki; whole HEK293 cells, MEM with 0.2% BSA, 1 h"}, "hMC4R/TM6 hMC2R [8]": {"test_system": "hMC4R/TM6 hMC2R", "test": "cAMP accumulation", "conditions": "read-out: THIQ (EC50 (nM)); HEK293 cells, 1 h, 37°C, 1 mM IBMX; agonist", "method_in_brief": "as §1"}, "hMC4R/TM5 hMC2R [9]": {"test_system": "hMC4R/TM5 hMC2R", "test": "cAMP accumulation", "conditions": "read-out: THIQ (EC50 (nM)); HEK293 cells, 1 h, 37°C, 1 mM IBMX; agonist", "method_in_brief": "as §1"}, "hMC4R/TM2 hMC2R [10]": {"test_system": "hMC4R/TM2 hMC2R", "test": "cAMP accumulation", "conditions": "read-out: THIQ (EC50 (nM)); HEK293 cells, 1 h, 37°C, 1 mM IBMX; agonist", "method_in_brief": "as §1"}}, "data": [{"smiles": "O=C(N[C@H](Cc1ccc(Cl)cc1)C(=O)N1CCC(Cn2cncn2)(C2CCCCC2)CC1)[C@H]1Cc2ccccc2CN1", "note": "[THIQ, N-(3R)-1 4-tetrahydroisoquinolinium-3-ylcarbonyl-(1R)-1-(4-chlorobenzyl)-2-4-cyclohexyl-4-(1H-1,2,4-triazol-1-ylmethyl)piperidin-1-yl-2-oxoethylamine]", "values": [{"measurement": "EC50", "setting": "hMC4R/TM4 hMC2R [1]", "value": "3.5 ± 0.3", "unit": "nM"}, {"measurement": "Ki", "setting": "hMC4R/TM2 hMC2R [2]", "value": "6.2 ± 0.2", "unit": "nM"}, {"measurement": "Ki", "setting": "hMC4R/TM3 hMC2R [3]", "value": "76.2 ± 17.3", "unit": "nM"}, {"measurement": "Ki", "setting": "hMC4R/TM6 hMC2R [4]", "value": "5.3 ± 0.2", "unit": "nM"}, {"measurement": "EC50", "setting": "hMC4R/TM3 hMC2R [5]", "value": "91 ± 6.2", "unit": "nM"}, {"measurement": "Ki", "setting": "hMC4R/TM5 hMC2R [6]", "value": "6.7 ± 3.4", "unit": "nM"}, {"measurement": "Ki", "setting": "hMC4R/TM4 hMC2R [7]", "value": "7.2 ± 2.3", "unit": "nM"}, {"measurement": "EC50", "setting": "hMC4R/TM6 hMC2R [8]", "value": "2.8 ± 0.6", "unit": "nM"}, {"measurement": "EC50", "setting": "hMC4R/TM5 hMC2R [9]", "value": "3.9 ± 0.4", "unit": "nM"}, {"measurement": "EC50", "setting": "hMC4R/TM2 hMC2R [10]", "value": "3.1 ± 0.3", "unit": "nM"}]}]}
